# From ChEMBL document CHEMBL4270630
# How the values were obtained:
# [1] = test system: Influenza A virus; experiment: Antiviral activity against Influenza A virus A/PR/8/34(H1N1) GFP-fused pseudotyped lentiviral particle expressing H1-HA/N1-NA infected in MDCK cells assessed as inhibition of pseudoparticle entry after 3 days by flow cytometry; format: functional, organism-based; settings: A/Puerto Rico/8/1934(H1N1)
# Method in brief: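 MDCK cells were seeded at 7500/well and one day later were exposed to compounds plus GFP lentiviral pseudoparticles bearing A/PR/8/34 H1-HA and N1-NA, with HA0 activated by trypsin. After 3 days the cells were trypsinized, fixed in paraformaldehyde and analysed for GFP by flow cytometry. Entry inhibition was taken as the reduction in GFP signal. Data are the mean ± SEM of four independent experiments.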
# [2] = test system: Influenza A virus; experiment: Antiviral activity against Influenza A virus A/Virginia/ATCC3/2009(H1N1pdm) infected in MDCK cells after 3 days by MTS assay; format: functional, organism-based, Influenza A virus (A/Virginia/03/2009(H1N1)); settings: 72 h
# Method in brief: (§1)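 Semi-confluent MDCK cells were infected at an MOI of 0.0004 PFU/cell in Ultra-MDCK infection medium with 2 μg/mL TPCK-trypsin, together with compounds. After 3 days at 35 °C, CPE was scored by microscopy and confirmed by MTS formazan viability. EC50 is the concentration giving 50% inhibition of virus-induced CPE. Values are means of two to five independent tests.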
# [3] = Cytotoxicity against MDCK cells assessed as alteration in cell morphology after 3 days by microscopic method; format: cell-based, Canis lupus familiaris; settings: dog
# Method in brief: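 Mock-infected MDCK cells were treated with compounds in parallel with the antiviral assay, 3 days at 35 °C. MCC is the concentration causing minimal change in cell morphology by microscopy. CC50 is the 50% cytotoxic concentration by MTS formazan viability assay.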
# [4] = Selectivity index, ratio of MCC for MDCK cells to EC50 for Influenza A virus A/PR/8/34(H1N1) infected in MDCK cells assessed as reduction in virus-induced cytopathic effect by microscopic method; format: toxicity, cell-based; settings: dog, read-out: Selectivity Index
# Method in brief: (§2)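 Selectivity index is MCC divided by EC50. MCC comes from microscopy of mock-infected MDCK cells. EC50 comes from microscopic scoring of virus-induced CPE in MDCK cells infected at an MOI of 0.0004 PFU/cell with TPCK-trypsin. Both readings were taken after 3 days at 35 °C.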
# [5] = test system: Influenza A virus; experiment: Antiviral activity against Influenza A virus A/PR/8/34(H1N1) infected in MDCK cells after 3 days by MTS assay; format: functional, organism-based, A/Puerto Rico/8/1934(H1N1); settings: Influenza A virus, A/Puerto Rico/8/1934(H1N1), MDCK, 72 h; method in brief: as §1
# [6] = test system: H3N2 subtype; experiment: Antiviral activity against Influenza A virus A/HK/7/87(H3N2) infected in MDCK cells assessed as reduction in virus-induced cytopathic effect after 3 days by microscopic method; format: functional, organism-based; settings: A/Hong Kong/7/1987(H3N2), 72 h; method in brief: as §1
# [7] = test system: Influenza A virus; experiment: Antiviral activity against Influenza A virus A/PR/8/34(H1N1) infected in MDCK cells assessed as reduction in virus-induced cytopathic effect after 3 days by microscopic method; format: functional, organism-based, A/Puerto Rico/8/1934(H1N1); settings: Influenza A virus, A/Puerto Rico/8/1934(H1N1), MDCK, 72 h; method in brief: as §1
# [8] = test system: Influenza B virus; experiment: Antiviral activity against Influenza B virus B/Ned/537/05 infected in MDCK cells assessed as reduction in virus-induced cytopathic effect after 3 days by microscopic method; format: functional, organism-based; settings: B/Ned/537/05, MDCK, 72 h
# Method in brief: (§3)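 Semi-confluent MDCK cells were infected at an MOI of 0.0004 PFU/cell in Ultra-MDCK infection medium with 2 μg/mL TPCK-trypsin, together with compounds. After 3 days at 35 °C, CPE was scored by microscopy and confirmed by MTS formazan viability. Values are means of two to five independent tests.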
# [9] = test system: MDCK; experiment: (§4) Cytotoxicity against MDCK cells assessed as reduction in cell viability after 3 days by MTS assay; format: cell-based, Canis lupus familiaris; settings: dog, mdck, 72 h
# [10] = Selectivity index, ratio of MCC for MDCK cells to EC50 for Influenza A virus A/Virginia/ATCC3/2009(H1N1pdm) infected in MDCK cells assessed as reduction in virus-induced cytopathic effect by microscopic method; format: toxicity, cell-based; settings: dog, read-out: Selectivity Index; method in brief: as §2
# [11] = Selectivity index, ratio of MCC for MDCK cells to EC50 for Influenza B virus B/HK/05/72 infected in MDCK cells assessed as reduction in virus-induced cytopathic effect by microscopic method; format: toxicity, cell-based; settings: dog, read-out: Selectivity Index; method in brief: as §2
# [12] = test system: H3N2 subtype; experiment: Antiviral activity against Influenza A virus A/HK/7/87(H3N2) infected in MDCK cells after 3 days by MTS assay; format: functional, organism-based; settings: A/Hong Kong/7/1987(H3N2), 72 h; method in brief: as §1
# [13] = test system: Influenza A virus; experiment: Antiviral activity against Influenza A virus A/Virginia/ATCC3/2009(H1N1pdm) infected in MDCK cells assessed as reduction in virus-induced cytopathic effect after 3 days by microscopic method; format: functional, organism-based, Influenza A virus (A/Virginia/03/2009(H1N1)); settings: 72 h; method in brief: as §1
# [14] = test system: Influenza B virus; experiment: Antiviral activity against Influenza B virus B/Ned/537/05 infected in MDCK cells after 3 days by MTS assay; format: functional, organism-based; settings: B/Ned/537/05, MDCK, 72 h; method in brief: as §3
# [15] = Selectivity index, ratio of MCC for MDCK cells to EC50 for Influenza A virus A/HK/7/87(H3N2) infected in MDCK cells assessed as reduction in virus-induced cytopathic effect by microscopic method; format: toxicity, cell-based; settings: dog, read-out: Selectivity Index; method in brief: as §2
# [16] = Selectivity index, ratio of MCC for MDCK cells to EC50 for Influenza B virus B/Ned/537/05 infected in MDCK cells assessed as reduction in virus-induced cytopathic effect by microscopic method; format: toxicity, cell-based; settings: dog, read-out: Selectivity Index; method in brief: as §2
# [17] = test system: Influenza B virus; experiment: Antiviral activity against Influenza B virus B/HK/05/72 infected in MDCK cells assessed as reduction in virus-induced cytopathic effect after 3 days by microscopic method; format: functional, organism-based; settings: B/Hong Kong/05/1972, MDCK, 72 h; method in brief: as §1
# [18] = test system: Influenza B virus; experiment: Antiviral activity against Influenza B virus B/HK/05/72 infected in MDCK cells after 3 days by MTS assay; format: functional, organism-based; settings: B/Hong Kong/05/1972, MDCK, 72 h; method in brief: as §1
# [19] = as §4; format: cell-based, Canis lupus familiaris; settings: dog, MDCK cells
SMILES,inhibition [1],EC50 [2],MCC at 72 h [3],selectivity ratio [4],EC50 [5],EC50 [6],EC50 [7],EC50 [8],CC50 [9],selectivity ratio [10],selectivity ratio [11],EC50 [12],EC50 [13],EC50 [14],selectivity ratio [15],selectivity ratio [16],EC50 [17],EC50 [18],CC50 at 72 h [19]
CCc1ccccc1OCCN1CCCCCC1,Dose-dependent effect,–,–,–,–,–,–,–,–,–,–,–,–,–,–,–,–,–,–
CCCCCCCCSC1=C(SCCCCCCCC)C(=O)N(Cc2cn(C3C(=O)N[C@@H]4Cc5ccc(c(Cl)c5)Oc5cc6cc(c5O)Oc5ccc(cc5Cl)[C@@H](O[C@@H]5O[C@H](CO)[C@@H](O)[C@H](O)[C@H]5NC(C)=O)[C@H]5NC(=O)[C@H](NC(O)[C@@H]6NC(=O)[C@@H](NC4=O)c4cc(O)cc(c4)Oc4cc3ccc4O)c3ccc(O)c(c3)-c3c(O)cc(O)cc3[C@H](C(=O)O)NC5=O)nn2)C1=O (some centres undefined),–,3.4 µM,73 µM,10,12 µM,8.9 µM,9.2 µM,6.7 µM,49 µM,10,10,6.3 µM,4.4 µM,7.2 µM,10,10,–,–,–
COC(=O)[C@@H]1NC(=O)[C@@H]2NC(=O)[C@H](NC(=O)[C@@H]3NC(=O)[C@H]4NC(=O)[C@H](NC(=O)[C@H](Nc5c(NCc6ccc(-c7ccccc7)cc6)c(=O)c5=O)c5ccc(O)c(c5)Oc5cc4cc(O)c5C)[C@H](O)c4ccc(cc4)Oc4cc3cc(c4O)Oc3ccc(cc3)[C@H]2O)c2ccc(O)c(c2)-c2c(O)cc(O)cc21,Dose-dependent effect,–,–,–,–,–,–,–,–,–,–,–,–,–,–,–,–,–,–
CCCCCCCCCCOCc1cn([C@H]2C(=O)N[C@@H]3Cc4ccc(c(Cl)c4)Oc4cc5cc(c4O)Oc4ccc(cc4Cl)[C@@H](O[C@@H]4O[C@H](CO)[C@@H](O)[C@H](O)[C@H]4NC(C)=O)[C@H]4NC(=O)[C@H](NC(O)[C@@H]5NC(=O)[C@@H](NC3=O)c3cc(O)cc(c3)Oc3cc2ccc3O)c2ccc(O)c(c2)-c2c(O)cc(O)cc2[C@H](C(=O)O)NC4=O)nn1 (some centres undefined),–,> 100 µM,4 µM,–,> 100 µM,> 100 µM,> 100 µM,–,–,–,–,> 100 µM,> 100 µM,–,–,–,> 100 µM,> 100 µM,3.7 µM
CCN(CC)CCCC(C)Nc1ccnc2cc(Cl)ccc12 (centres undefined),Dose-dependent effect,–,–,–,–,–,–,–,–,–,–,–,–,–,–,–,–,–,–
CC(=O)N[C@H]1[C@H](O[C@@H]2c3ccc(c(Cl)c3)Oc3cc4cc(c3O)Oc3ccc(cc3Cl)C[C@H]3NC(=O)[C@H](n5cc(COC[C@H]6O[C@@H]7OC(C)(C)O[C@@H]7[C@H]7OC(C)(C)O[C@H]76)nn5)c5ccc(O)c(c5)Oc5cc(O)cc(c5)[C@H](NC3=O)C(=O)N[C@H]4C(O)N[C@H]3C(=O)N[C@H]2C(=O)N[C@@H](C(=O)O)c2cc(O)cc(O)c2-c2cc3ccc2O)O[C@H](CO)[C@@H](O)[C@@H]1O (some centres undefined),–,43 µM,≥ 100 µM,–,47 µM,39 µM,52 µM,–,–,–,–,24 µM,45 µM,–,–,–,39 µM,29 µM,> 100 µM
CCCCCCCCCCCCCCCCOCc1cn([C@H]2C(=O)N[C@@H]3Cc4ccc(c(Cl)c4)Oc4cc5cc(c4O)Oc4ccc(cc4Cl)[C@@H](O[C@@H]4O[C@H](CO)[C@@H](O)[C@H](O)[C@H]4NC(C)=O)[C@H]4NC(=O)[C@H](NC(O)[C@@H]5NC(=O)[C@@H](NC3=O)c3cc(O)cc(c3)Oc3cc2ccc3O)c2ccc(O)c(c2)-c2c(O)cc(O)cc2[C@H](C(=O)O)NC4=O)nn1 (some centres undefined),–,1.8 µM,≥ 4 µM,–,1.8 µM,≤ 8.9 µM,1.6 µM,–,–,–,–,≤ 1.6 µM,1.8 µM,–,–,–,1.8 µM,1.3 µM,7.6 µM
CCCCCCCCCCCCOCc1cn([C@H]2C(=O)N[C@@H]3Cc4ccc(c(Cl)c4)Oc4cc5cc(c4O)Oc4ccc(cc4Cl)[C@@H](O[C@@H]4O[C@H](CO)[C@@H](O)[C@H](O)[C@H]4NC(C)=O)[C@H]4NC(=O)[C@H](NC(O)[C@@H]5NC(=O)[C@@H](NC3=O)c3cc(O)cc(c3)Oc3cc2ccc3O)c2ccc(O)c(c2)-c2c(O)cc(O)cc2[C@H](C(=O)O)NC4=O)nn1 (some centres undefined),–,> 100 µM,9.3 µM,–,> 100 µM,> 100 µM,> 100 µM,–,–,–,–,> 100 µM,> 100 µM,–,–,–,> 100 µM,> 100 µM,2.3 µM
CC(=O)N[C@H]1[C@H](O[C@@H]2c3ccc(c(Cl)c3)Oc3cc4cc(c3O)Oc3ccc(cc3Cl)C[C@H]3NC(=O)[C@H](n5cc(COc6cccc7ccccc67)nn5)c5ccc(O)c(c5)Oc5cc(O)cc(c5)[C@H](NC3=O)C(=O)N[C@H]4C(O)N[C@H]3C(=O)N[C@H]2C(=O)N[C@@H](C(=O)O)c2cc(O)cc(O)c2-c2cc3ccc2O)O[C@H](CO)[C@@H](O)[C@@H]1O (some centres undefined),–,4.4 µM,20 µM,–,11 µM,15 µM,11 µM,–,–,–,–,8 µM,11 µM,–,–,–,15 µM,6.6 µM,47 µM
CC(C)c1ccccc1NCCN1CCCCC1,Dose-dependent effect,–,–,–,–,–,–,–,–,–,–,–,–,–,–,–,–,–,–
CC(=O)N[C@H]1[C@H](O[C@@H]2c3ccc(c(Cl)c3)Oc3cc4cc(c3O)Oc3ccc(cc3Cl)C[C@H]3NC(=O)[C@H](n5cc(COc6ccccc6)nn5)c5ccc(O)c(c5)Oc5cc(O)cc(c5)[C@H](NC3=O)C(=O)N[C@H]4C(O)N[C@H]3C(=O)N[C@H]2C(=O)N[C@@H](C(=O)O)c2cc(O)cc(O)c2-c2cc3ccc2O)O[C@H](CO)[C@@H](O)[C@@H]1O (some centres undefined),–,> 100 µM,≥ 20 µM,–,> 100 µM,11 µM,> 100 µM,–,–,–,–,11 µM,> 100 µM,–,–,–,> 100 µM,> 100 µM,41 µM
